Data: ChEMBL document CHEMBL1944580, “Synthesis of novel sulfonamide-1,2,4-triazoles, 1,3,4-thiadiazoles and 1,3,4-oxadiazoles, as potential antibacterial and antifungal agents. Biological evaluation and conformational analysis studies” (2012)
Values after ≈ are worked out from the molar mass of the structure shown.

Assays:
[1] = system: Aspergillus versicolor; experiment: Antifungal activity against Aspergillus versicolor ATCC 11730 treated for 72 hrs followed by sub-cultivated for 5 days by serial dilution method; format: functional
How it was run: (§1)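 MFC obtained after the 72 h, 28 °C malt-broth microdilution (spore inoculum about 1.0 × 10^5 per well, compounds from 1 mg/ml DMSO). 2 µl was serially subcultured into 100 µl broth per well and incubated a further 5 days at 28 °C. MFC is the lowest concentration with no visible growth, taken as 99.5% killing of the original inoculum.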

[2] = system: Staphylococcus aureus; experiment: Antibacterial activity against Staphylococcus aureus ATCC 6538 treated for 24 hrs followed by sub-cultivated for 72 hrs by micro dilution method; format: functional
How it was run: (§2)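 2 µl from each well was serially subcultured into 100 µl fresh broth per well and incubated a further 72 h. MBC is the lowest concentration with no visible growth, taken as 99.5% killing of the original inoculum. Streptomycin and ampicillin were the positive controls.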

[3] = system: Trichoderma viride; experiment: Antifungal activity against Trichoderma viride IAM 5061 treated for 72 hrs followed by sub-cultivated for 5 days by serial dilution method; format: functional; how it was run: as §1
[4] = system: Bacillus cereus; experiment: Antibacterial activity against Bacillus cereus clinical isolate treated for 24 hrs followed by sub-cultivated for 72 hrs by micro dilution method; format: functional; how it was run: as §2
[5] = system: Escherichia coli; experiment: Antibacterial activity against Escherichia coli ATCC 35210 after 24 hrs by micro dilution method; format: functional; details: ATCC 35210, 24 h
How it was run: (§3)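 Microdilution MIC in 96-well plates. Bacterial suspensions adjusted in sterile saline to 1.0 × 10^5 CFU/ml, giving 1.0 × 10^4 cfu per well in LB broth. Compounds tested at up to 1 mg/ml. Plates incubated 24 h. MIC taken as the lowest concentration with no visible growth under a binocular microscope. OD at 655 nm was also read against a blank and the positive control. Streptomycin and ampicillin were the positive controls.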

[6] = system: Aspergillus niger; experiment: Antifungal activity against Aspergillus niger ATCC 6275 after 72 hrs by serial dilution method; format: functional; details: ATCC 6275, 72 h
How it was run: (§4)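 Modified microdilution MIC. Spores were washed from malt agar cultures with sterile 0.85% saline containing 0.1% Tween 80 and adjusted to about 1.0 × 10^5 per 100 µl well in malt broth. Compounds were dissolved in DMSO (1 mg/ml). Plates incubated 72 h at 28 °C. MIC is the lowest concentration with no visible growth under a binocular microscope. Bifonazole and ketoconazole were the references.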

[7] = system: Aspergillus fumigatus; experiment: Antifungal activity against Aspergillus fumigatus human isolate treated for 72 hrs followed by sub-cultivated for 5 days by serial dilution method; format: functional; how it was run: as §1
[8] = system: Listeria monocytogenes; experiment: Antibacterial activity against Listeria monocytogenes NCTC 7973 treated for 24 hrs followed by sub-cultivated for 72 hrs by micro dilution method; format: functional; how it was run: as §2
[9] = system: Escherichia coli; experiment: Antibacterial activity against Escherichia coli ATCC 35210 treated for 24 hrs followed by sub-cultivated for 72 hrs by micro dilution method; format: functional; how it was run: as §2
[10] = system: Listeria monocytogenes; experiment: Antibacterial activity against Listeria monocytogenes NCTC 7973 after 24 hrs by micro dilution method; format: functional; details: NCTC 7973, 24 h; how it was run: as §3
[11] = system: Aspergillus flavus; experiment: Antifungal activity against Aspergillus flavus ATCC 9643 after 72 hrs by serial dilution method; format: functional; details: ATCC 9643, 72 h; how it was run: as §4
[12] = system: Trichoderma viride; experiment: Antifungal activity against Trichoderma viride IAM 5061 after 72 hrs by serial dilution method; format: functional; details: IAM 5061, 72 h; how it was run: as §4
[13] = system: Aspergillus versicolor; experiment: Antifungal activity against Aspergillus versicolor ATCC 11730 after 72 hrs by serial dilution method; format: functional; details: ATCC 11730, 72 h; how it was run: as §4
[14] = system: Micrococcus flavus; experiment: Antibacterial activity against Micrococcus flavus ATCC 10240 after 24 hrs by micro dilution method; format: functional; details: ATCC 10240, 24 h; how it was run: as §3
[15] = system: Bacillus cereus; experiment: Antibacterial activity against Bacillus cereus clinical isolate after 24 hrs by micro dilution method; format: functional; how it was run: as §3
[16] = system: Penicillium ochrochloron; experiment: Antifungal activity against Penicillium ochrochloron ATCC 9112 after 72 hrs by serial dilution method; format: functional; details: ATCC 9112, 72 h; how it was run: as §4
[17] = system: Aspergillus niger; experiment: Antifungal activity against Aspergillus niger ATCC 6275 treated for 72 hrs followed by sub-cultivated for 5 days by serial dilution method; format: functional; how it was run: as §1
[18] = system: Talaromyces funiculosus; experiment: Antifungal activity against Penicillium funiculosum ATCC 36839 treated for 72 hrs followed by sub-cultivated for 5 days by serial dilution method; format: functional; how it was run: as §1
[19] = system: Aspergillus fumigatus; experiment: Antifungal activity against Aspergillus fumigatus human isolate after 72 hrs by serial dilution method; format: functional; how it was run: as §4
[20] = system: Salmonella typhimurium; experiment: Antibacterial activity against Salmonella Typhimurium ATCC 13311 treated for 24 hrs followed by sub-cultivated for 72 hrs by micro dilution method; format: functional, Salmonella enterica subsp. enterica serovar Typhimurium; details: Salmonella enterica; how it was run: as §2
[21] = system: Penicillium ochrochloron; experiment: Antifungal activity against Penicillium ochrochloron ATCC 9112 treated for 72 hrs followed by sub-cultivated for 5 days by serial dilution method; format: functional; how it was run: as §1
[22] = system: Fulvia fulva; experiment: Antifungal activity against Fulvia fulva treated for 72 hrs followed by sub-cultivated for 5 days by serial dilution method; format: functional; how it was run: as §1
[23] = system: Talaromyces funiculosus; experiment: Antifungal activity against Penicillium funiculosum ATCC 36839 after 72 hrs by serial dilution method; format: functional; details: ATCC 36839, 72 h; how it was run: as §4
[24] = system: Fulvia fulva; experiment: Antifungal activity against Fulvia fulva after 72 hrs by serial dilution method; format: functional; how it was run: as §4
[25] = system: Salmonella typhimurium; experiment: Antibacterial activity against Salmonella Typhimurium ATCC 13311 after 24 hrs by micro dilution method; format: functional, Salmonella enterica subsp. enterica serovar Typhimurium; details: Salmonella enterica, ATCC 13311, 24 h; how it was run: as §3
[26] = system: Pseudomonas aeruginosa; experiment: Antibacterial activity against Pseudomonas aeruginosa ATCC 27853 treated for 24 hrs followed by sub-cultivated for 72 hrs by micro dilution method; format: functional; how it was run: as §2
[27] = system: Micrococcus flavus; experiment: Antibacterial activity against Micrococcus flavus ATCC 10240 treated for 24 hrs followed by sub-cultivated for 72 hrs by micro dilution method; format: functional; how it was run: as §2
[28] = system: Enterobacter cloacae; experiment: Antibacterial activity against Enterobacter cloacae human isolate after 24 hrs by micro dilution method; format: functional; how it was run: as §3
[29] = system: Pseudomonas aeruginosa; experiment: Antibacterial activity against Pseudomonas aeruginosa ATCC 27853 after 24 hrs by micro dilution method; format: functional; details: ATCC 27853, 24 h; how it was run: as §3
[30] = system: Enterobacter cloacae; experiment: Antibacterial activity against Enterobacter cloacae human isolate treated for 24 hrs followed by sub-cultivated for 72 hrs by micro dilution method; format: functional; how it was run: as §2
[31] = system: Staphylococcus aureus; experiment: Antibacterial activity against Staphylococcus aureus ATCC 6538 after 24 hrs by micro dilution method; format: functional; details: ATCC 6538, 24 h; how it was run: as §3
[32] = system: Aspergillus flavus; experiment: Antifungal activity against Aspergillus flavus ATCC 9643 treated for 72 hrs followed by sub-cultivated for 5 days by serial dilution method; format: functional; how it was run: as §1

Row | SMILES | MFC [1] | MBC [2] | MFC [3] | MBC [4] | MIC [5] | MIC [6] | MFC [7] | MBC [8] | MBC [9] | MIC [10] | MIC [11] | MIC [12] | MIC [13] | MIC [14] | MIC [15] | MIC [16] | MFC [17] | MFC [18] | MIC [19] | MBC [20] | further results
1 | CCCNc1nnc(Cc2cc(OC)c(OC)cc2S(=O)(=O)N(C)C)s1 | 500 µM (≈ 200 µg/mL) | 500 µM (≈ 200 µg/mL) | 130 µM (≈ 52.1 µg/mL) | 500 µM (≈ 200 µg/mL) | 250 µM (≈ 100 µg/mL) | 60 µM (≈ 24 µg/mL) | 250 µM (≈ 100 µg/mL) | 500 µM (≈ 200 µg/mL) | 250 µM (≈ 100 µg/mL) | 500 µM (≈ 200 µg/mL) | 130 µM (≈ 52.1 µg/mL) | 60 µM (≈ 24 µg/mL) | 250 µM (≈ 100 µg/mL) | 250 µM (≈ 100 µg/mL) | 250 µM (≈ 100 µg/mL) | 130 µM (≈ 52.1 µg/mL) | 130 µM (≈ 52.1 µg/mL) | 250 µM (≈ 100 µg/mL) | 130 µM (≈ 52.1 µg/mL) | 500 µM (≈ 200 µg/mL) | MFC [21]: 250 µM (≈ 100 µg/mL); MFC [22]: 130 µM (≈ 52.1 µg/mL); MIC [23]: 130 µM (≈ 52.1 µg/mL); MIC [24]: 60 µM (≈ 24 µg/mL); MIC [25]: 250 µM (≈ 100 µg/mL); MBC [26]: 500 µM (≈ 200 µg/mL); MBC [27]: 500 µM (≈ 200 µg/mL); MIC [28]: 500 µM (≈ 200 µg/mL); MIC [29]: 500 µM (≈ 200 µg/mL); MBC [30]: 500 µM (≈ 200 µg/mL); MIC [31]: 500 µM (≈ 200 µg/mL); MFC [32]: 250 µM (≈ 100 µg/mL)
2 | COc1cc(Cc2nnc(NC(C)C)s2)c(S(=O)(=O)N(C)C)cc1OC | 750 µM (≈ 300 µg/mL) | 460 µM (≈ 184 µg/mL) | 250 µM (≈ 100 µg/mL) | 500 µM (≈ 200 µg/mL) | 380 µM (≈ 152 µg/mL) | 250 µM (≈ 100 µg/mL) | 250 µM (≈ 100 µg/mL) | 460 µM (≈ 184 µg/mL) | 460 µM (≈ 184 µg/mL) | 380 µM (≈ 152 µg/mL) | 250 µM (≈ 100 µg/mL) | 130 µM (≈ 52.1 µg/mL) | 250 µM (≈ 100 µg/mL) | 380 µM (≈ 152 µg/mL) | 250 µM (≈ 100 µg/mL) | 500 µM (≈ 200 µg/mL) | 750 µM (≈ 300 µg/mL) | 500 µM (≈ 200 µg/mL) | 130 µM (≈ 52.1 µg/mL) | 500 µM (≈ 200 µg/mL) | MFC [21]: 750 µM (≈ 300 µg/mL); MFC [22]: 250 µM (≈ 100 µg/mL); MIC [23]: 250 µM (≈ 100 µg/mL); MIC [24]: 130 µM (≈ 52.1 µg/mL); MIC [25]: 250 µM (≈ 100 µg/mL); MBC [26]: 380 µM (≈ 152 µg/mL); MBC [27]: 380 µM (≈ 152 µg/mL); MIC [28]: 460 µM (≈ 184 µg/mL); MIC [29]: 250 µM (≈ 100 µg/mL); MBC [30]: 460 µM (≈ 184 µg/mL); MIC [31]: 380 µM (≈ 152 µg/mL); MFC [32]: 750 µM (≈ 300 µg/mL)
